According to ChEMBL document CHEMBL3108698, “Targeting low-druggability bromodomains: fragment based screening and inhibitor design against the BAZ2B bromodomain” (J Med Chem, 2013):

What was measured:
[1] = target: Bromodomain adjacent to zinc finger domain protein 2B (Homo sapiens) (UniProt Q9UIF8); experiment: Displacement of biotinylated H3Kac14 peptide from His6-tagged human BAZ2B expressed in Escherichia coli BL21(DE3) at 200 uM after 30 mins by AlphaLISA assay relative to control
[2] = target: Bromodomain-containing protein 2 (Homo sapiens) (UniProt P25440); experiment: Binding affinity to BRD2 bromodomain-2 (unknown origin) assessed as change in melting temperature at 100 uM by differential scanning fluorimetric analysis
Bromodomain-containing protein 2 (Homo sapiens), sequence (P25440 whole entry, looked up): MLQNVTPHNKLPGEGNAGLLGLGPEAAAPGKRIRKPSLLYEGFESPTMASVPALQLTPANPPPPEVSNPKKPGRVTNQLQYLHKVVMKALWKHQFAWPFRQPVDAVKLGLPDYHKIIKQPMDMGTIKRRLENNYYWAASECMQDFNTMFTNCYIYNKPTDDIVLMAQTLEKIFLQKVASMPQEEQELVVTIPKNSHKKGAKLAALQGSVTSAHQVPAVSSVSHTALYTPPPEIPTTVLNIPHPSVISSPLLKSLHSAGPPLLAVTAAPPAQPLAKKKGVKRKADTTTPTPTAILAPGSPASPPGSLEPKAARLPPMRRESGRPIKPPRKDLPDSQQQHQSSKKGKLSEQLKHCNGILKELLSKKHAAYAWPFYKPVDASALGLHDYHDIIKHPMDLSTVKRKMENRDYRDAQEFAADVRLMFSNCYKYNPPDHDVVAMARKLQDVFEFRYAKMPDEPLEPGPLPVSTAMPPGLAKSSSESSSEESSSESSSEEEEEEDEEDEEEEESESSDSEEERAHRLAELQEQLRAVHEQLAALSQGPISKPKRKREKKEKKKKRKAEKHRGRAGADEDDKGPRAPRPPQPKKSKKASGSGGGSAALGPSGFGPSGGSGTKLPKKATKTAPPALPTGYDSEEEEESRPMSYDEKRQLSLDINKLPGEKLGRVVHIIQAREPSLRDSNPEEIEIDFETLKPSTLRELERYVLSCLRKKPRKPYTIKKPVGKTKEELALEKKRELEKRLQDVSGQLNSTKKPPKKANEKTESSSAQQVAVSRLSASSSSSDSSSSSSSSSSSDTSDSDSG
In short: (§1)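 SYPRO Orange (1:1000) thermal shift with 2 μM bromodomain and 100 μM compound (final), 0.1% DMSO final, in 10 mM HEPES, 500 mM NaCl, 5% glycerol, 0.5 mM TCEP. Tm taken as the minimum of the negative first derivative of the melt curve. Run in triplicate; averages reported.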

[3] = target: Bromodomain-containing protein 2 (Homo sapiens) (UniProt P25440); experiment: Binding affinity to BRD2 bromodomain-1 (unknown origin) assessed as change in melting temperature at 100 uM by differential scanning fluorimetric analysis; in short: as §1
[4] = target: CREB-binding protein (Homo sapiens) (UniProt Q92793); experiment: Binding affinity to CREBBP (unknown origin) assessed as change in melting temperature at 100 uM by differential scanning fluorimetric analysis; in short: as §1

Bromodomain adjacent to zinc finger domain protein 2B (Homo sapiens), sequence (Q9UIF8 whole entry, the tested form may be a part): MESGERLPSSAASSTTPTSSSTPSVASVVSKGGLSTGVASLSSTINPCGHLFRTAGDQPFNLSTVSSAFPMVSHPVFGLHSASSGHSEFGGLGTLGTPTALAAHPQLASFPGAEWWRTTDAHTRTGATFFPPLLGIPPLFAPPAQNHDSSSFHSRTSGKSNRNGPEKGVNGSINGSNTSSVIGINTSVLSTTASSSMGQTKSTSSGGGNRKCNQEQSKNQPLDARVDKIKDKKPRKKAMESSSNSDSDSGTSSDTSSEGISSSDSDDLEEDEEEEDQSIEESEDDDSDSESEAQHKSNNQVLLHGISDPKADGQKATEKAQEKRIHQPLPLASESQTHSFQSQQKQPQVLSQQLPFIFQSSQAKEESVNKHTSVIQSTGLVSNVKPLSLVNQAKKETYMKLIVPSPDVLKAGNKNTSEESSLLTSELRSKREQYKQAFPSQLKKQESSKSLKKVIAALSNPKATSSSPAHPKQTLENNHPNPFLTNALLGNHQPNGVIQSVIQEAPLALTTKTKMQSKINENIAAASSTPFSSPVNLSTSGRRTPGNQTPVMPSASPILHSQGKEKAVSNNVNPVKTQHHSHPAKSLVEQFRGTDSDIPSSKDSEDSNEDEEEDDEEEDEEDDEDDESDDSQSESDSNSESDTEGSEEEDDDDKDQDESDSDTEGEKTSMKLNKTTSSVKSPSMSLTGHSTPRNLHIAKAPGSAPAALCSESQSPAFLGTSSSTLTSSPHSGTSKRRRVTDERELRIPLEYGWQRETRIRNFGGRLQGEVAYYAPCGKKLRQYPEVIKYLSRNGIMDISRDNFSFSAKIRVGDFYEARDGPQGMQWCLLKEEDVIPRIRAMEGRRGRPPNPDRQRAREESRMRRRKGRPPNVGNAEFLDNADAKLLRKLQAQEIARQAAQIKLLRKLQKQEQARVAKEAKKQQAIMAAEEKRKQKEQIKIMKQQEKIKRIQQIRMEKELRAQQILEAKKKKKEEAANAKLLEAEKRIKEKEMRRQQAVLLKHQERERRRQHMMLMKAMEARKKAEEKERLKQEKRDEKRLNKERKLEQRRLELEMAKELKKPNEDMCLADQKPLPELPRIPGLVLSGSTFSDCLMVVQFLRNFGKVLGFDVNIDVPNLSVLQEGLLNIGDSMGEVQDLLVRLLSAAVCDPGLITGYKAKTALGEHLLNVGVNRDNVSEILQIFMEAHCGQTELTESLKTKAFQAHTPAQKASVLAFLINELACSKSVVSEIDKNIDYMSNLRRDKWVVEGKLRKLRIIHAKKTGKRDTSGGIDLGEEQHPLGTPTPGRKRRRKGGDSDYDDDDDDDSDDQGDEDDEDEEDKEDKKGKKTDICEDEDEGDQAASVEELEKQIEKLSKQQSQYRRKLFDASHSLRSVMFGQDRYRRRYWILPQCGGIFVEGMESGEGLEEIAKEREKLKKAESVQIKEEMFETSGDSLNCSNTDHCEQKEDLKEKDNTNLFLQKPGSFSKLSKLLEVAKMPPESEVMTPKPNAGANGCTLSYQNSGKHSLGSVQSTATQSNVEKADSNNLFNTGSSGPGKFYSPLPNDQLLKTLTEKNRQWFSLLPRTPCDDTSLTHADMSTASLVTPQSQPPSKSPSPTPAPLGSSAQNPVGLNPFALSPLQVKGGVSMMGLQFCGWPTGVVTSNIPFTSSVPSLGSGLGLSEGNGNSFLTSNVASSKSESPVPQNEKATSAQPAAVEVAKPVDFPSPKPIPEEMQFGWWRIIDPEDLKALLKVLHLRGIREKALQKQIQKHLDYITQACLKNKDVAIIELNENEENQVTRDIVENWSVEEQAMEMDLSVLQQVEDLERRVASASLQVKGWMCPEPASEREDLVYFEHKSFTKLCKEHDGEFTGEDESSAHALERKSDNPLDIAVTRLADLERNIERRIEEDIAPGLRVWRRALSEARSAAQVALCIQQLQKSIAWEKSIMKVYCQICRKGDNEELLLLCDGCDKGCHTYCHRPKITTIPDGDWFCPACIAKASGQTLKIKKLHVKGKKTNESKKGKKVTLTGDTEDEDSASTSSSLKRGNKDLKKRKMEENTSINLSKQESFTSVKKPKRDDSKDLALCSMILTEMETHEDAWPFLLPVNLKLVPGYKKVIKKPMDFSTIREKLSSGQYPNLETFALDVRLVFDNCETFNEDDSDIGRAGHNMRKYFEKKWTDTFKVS

Compound | inhibition [1] [%] | further results
CC(=O)N1CCc2c(c3cc(Br)ccc3n2C(=O)OC(C)(C)C)C1 | 38 | 
CC(=O)N1CCc2[nH]c3ccc(-c4cccnc4)cc3c2C1 | 55 | 
CC(=O)N1CCc2[nH]c3ccc(Br)cc3c2C1 |  | ΔTm [2]: 3.5 °C; ΔTm [3]: 7.3 °C; ΔTm [4]: 8.1 °C
CC(=O)N1CCc2c(c3cccc4c3n2CCS4)C1 | 70 | 
CNC(=O)N1CCc2[nH]c3ccc(Cl)cc3c2C1 |  | ΔTm [2]: -0.2 °C; ΔTm [3]: -0.6 °C; ΔTm [4]: 2.1 °C
CC(=O)N1CCc2c(c3cc(Br)ccc3n2S(=O)(=O)c2ccc(C)cc2)C1 | 60 | 
CC(=O)N1CCc2[nH]c3ccc(N(C)C(C)=O)cc3c2C1 | 65 | 
CC(=O)N1CCc2[nH]c3ccc(C(=O)O)cc3c2C1 | 48 | 
CC(=O)N1CCc2c(c3cccc4c3n2C(=O)CN4C)C1 | 63 | 
CC(=O)N1CCc2[nH]c3c(O)ccc(Cl)c3c2C1 | 52 | 
CC(=O)N1CCc2[nH]c3ccc(Oc4ccccc4)cc3c2C1 | 65 | 
